# Test results published in the M2OR odorant receptor database.
# Target: T1, OR10A7 (Homo sapiens) (UniProt Q8NGE5)
# T1 sequence (whole entry): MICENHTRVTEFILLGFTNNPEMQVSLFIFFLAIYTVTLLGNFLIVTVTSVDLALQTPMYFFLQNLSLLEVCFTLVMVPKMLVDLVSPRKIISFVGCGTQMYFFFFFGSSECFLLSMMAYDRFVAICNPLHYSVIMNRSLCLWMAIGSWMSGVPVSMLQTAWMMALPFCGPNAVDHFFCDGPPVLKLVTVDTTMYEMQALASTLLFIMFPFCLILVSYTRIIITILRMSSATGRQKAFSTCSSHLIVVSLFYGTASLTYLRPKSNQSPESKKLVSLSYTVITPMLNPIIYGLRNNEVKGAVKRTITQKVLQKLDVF
# Details: stereoisomer not certain
# Outline: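 Transient luciferase assays in mammalian cell lines were common, though methods varied by source. The values come from published papers and their supplementary material, with extra details from the original authors when needed. Responsive refers to a measured signal the original authors judged statistically different from baseline, and non-responsive (inactive) to the remainder.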
# 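Further: active if original authors judged signal statistically different from baseline.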
structure (smiles),measurement,value
CC1(C)CC(=O)CC(=O)C1,odorant receptor agonist call,inactive
